# Data taken from PubChem BioAssay AID624007 (Broad Institute, 2012).
# A number with no mark means an inactive call.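 The calls were made as follows: active = compounds lowering the uptake signal whose fitted half-maximal concentration is at most twice their top valid dose; inconclusive = flat curve between 30% and 70% signal loss, or poor fit; inactive = opposite direction, flat near zero, or potency beyond limit.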
# Assay: DiI-HDL uptake inhibition in parental ldlA7 cells, dose response, counter-screen for SR-BI HDL uptake inhibitor project, cell-based, CHO ldlA7, fluorescence, dry powder, set 2 (AID 624007)
# Settings: 3 h
# Method in brief: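 Material: LDL receptor-deficient parental CHO ldlA7 cells; medium: HEPES-buffered (pH 7.4) F12 plus 0.5% fatty acid-free BSA; reagent: DiI-labelled HDL, 10 µg/mL final; dosing: test compounds delivered by pin transfer; incubation: 3 h exposure at 37 °C; measured by: DiI fluorescence, bottom read, Ex 550/Em 595 nm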
smiles,measurement,setting,value
CC(C)NC(=O)Nc1ccc2c(c1)C(=O)N([C@H](C)CO)C[C@@H](C)[C@H](CN(C)S(=O)(=O)c1ccc(Cl)cc1)O2,"DiI-HDL uptake signal change vs neutral control (%), lower = more inhibition",at 0.001 nM,-2.43%
same,"DiI-HDL uptake signal change vs neutral control (%), lower = more inhibition",at 0.1 nM,5.95%
CC(C)NC(=O)Nc1ccc2c(c1)C(=O)N([C@@H](C)CO)C[C@H](C)[C@@H](CN(C)S(=O)(=O)c1ccc(Cl)cc1)O2,"DiI-HDL uptake signal change vs neutral control (%), lower = more inhibition",at 0.002 nM,5.3%
CC(C)NC(=O)Nc1ccc2c(c1)CC(=O)N([C@H](C)CO)C[C@@H](C)[C@H](CN(C)S(=O)(=O)c1ccc(Cl)cc1)O2,"DiI-HDL uptake signal change vs neutral control (%), lower = more inhibition",at 0.1 nM,4.77%
CC(C)NC(=O)Nc1ccc2c(c1)C(=O)N([C@H](C)CO)C[C@@H](C)[C@@H](CN(C)S(=O)(=O)c1ccc(Cl)cc1)O2,"DiI-HDL uptake signal change vs neutral control (%), lower = more inhibition",at 0.6 nM,5.71%
CC(C)NC(=O)Nc1ccc2c(c1)C(=O)N([C@@H](C)CO)C[C@@H](C)[C@@H](CN(C)S(=O)(=O)c1ccc(Cl)cc1)O2,"DiI-HDL uptake signal change vs neutral control (%), lower = more inhibition",at 1.6 nM,4.53%
CC(C)NC(=O)Nc1ccc2c(c1)C(=O)N([C@H](C)CO)C[C@H](C)[C@H](CN(C)S(=O)(=O)c1ccc(Cl)cc1)O2,"DiI-HDL uptake signal change vs neutral control (%), lower = more inhibition",at 15 nM,8.44%
CC(C)NC(=O)Nc1ccc2c(c1)C(=O)N([C@@H](C)CO)C[C@H](C)[C@H](CN(C)S(=O)(=O)c1ccc(Cl)cc1)O2,"DiI-HDL uptake signal change vs neutral control (%), lower = more inhibition",at 46 nM,8.74%
CC(C)NC(=O)Nc1cccc2c1O[C@@H](CN(C)S(=O)(=O)c1ccc(Cl)cc1)[C@H](C)CN([C@H](C)CO)C2=O,"DiI-HDL uptake signal change vs neutral control (%), lower = more inhibition",at 420 nM,9.23%
